Screens: PubChem BioAssay, Broad Institute
Rows were chosen to be rich in hits. Some 3.1% of all compounds tested hit in one or more screens of this group.
rRNA inh HTS – inhibitors of bacterial rRNA selective over humanized ribosomes | E. coli WT GFP vs humanized-ribosome RFP mutants, fluorescence, 24 h; active compounds read low; DMSO median 0, no signal -100 | AID 720706 | 1.6% of 350,000 active | GFP signal change (wild-type ribosome), % (concentration not given with the values);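 active means significant combined selectivity score with lowered wild-type GFP, culture density cut under 30%, mutant RFP and density less affected; inactive means any of these conditions unmet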
SIRT5 block – blocks human SIRT5 desuccinylation of peptide; Q9NXA8; AID 652115; 1.1% of 330,000 active; Purified SirT5, succinyl-peptide AMC, trypsin-coupled fluorescence; inhibition, % at 15 µM; in the data active means inhibition above about 15%; inconclusive means no clear call, values can overlap the other calls
Target sequence (Q9NXA8 whole entry, looked up): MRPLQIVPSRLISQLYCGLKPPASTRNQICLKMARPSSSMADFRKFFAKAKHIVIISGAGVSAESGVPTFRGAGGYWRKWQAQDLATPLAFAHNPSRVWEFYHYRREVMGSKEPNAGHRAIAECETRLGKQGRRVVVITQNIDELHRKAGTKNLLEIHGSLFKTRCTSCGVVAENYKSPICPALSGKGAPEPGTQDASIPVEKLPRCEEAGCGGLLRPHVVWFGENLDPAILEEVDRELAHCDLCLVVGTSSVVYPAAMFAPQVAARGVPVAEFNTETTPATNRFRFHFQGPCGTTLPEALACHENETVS
S100A4 inh HTS – blocks human S100A4 binding to myosin IIA peptide. S100A4/TAMRA-MyoIIA peptide fluorescence polarization. inhibition, % at 10.7 µM. P26447. 0.14% of 360,000 active;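 active means mean inhibition of at least 70% across replicates, with every replicate also reaching that level; inconclusive means mean inhibition reaches 70% but some replicates fall short; inactive means mean inhibition below 70%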
Target sequence (P26447 whole entry, looked up): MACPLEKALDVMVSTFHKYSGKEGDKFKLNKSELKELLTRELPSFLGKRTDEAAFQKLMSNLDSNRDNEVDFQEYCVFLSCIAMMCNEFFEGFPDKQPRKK
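Assay system: human S100A4 monomer with TAMRA-labelled myosin IIA peptide / Buffer or medium: Calcium-containing HEPES buffer, pH 7.2 / Reagent: TAMRA-labelled myosin IIA heavy-chain peptide probe, 5 nM / Compound: one dose per compound / Timing: polarization read 5 min after assay mix addition, stable 5–60 min / Benchmarks: neutral control DMSO, positive control TFP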
F508del corr – correctors of CFTR F508del function in bronchial epithelial cells; CFBE cells, YFP halide quenching; stimulated with forskolin plus potentiator P3; % fluorescence drop versus neutral controls; 0.36% of 350,000 active; activity (quench increase), % at 7.58 µM; AID 720511;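 active means mean added fluorescence quench of at least 8% versus neutral control, with both replicates also reaching 8%; inconclusive means only one of the mean or replicate conditions met; inactive means mean below 8% and not both replicates reaching 8%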;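 further: cells transiently co-express mutant CFTR-F508del with the halide-sensitive YFP; corrector assay measuring rescue of mutant channel to the surface after 24 h compound exposure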
ERAP1 inh – ERAP1 (human) enzyme inhibition. AID 652197. Q9NZ08. inhibition, % at 10.7 µM. recombinant ERAP1, Leu-AMC fluorescence, 60 min. 0.15% of 340,000 active;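 active means mean replicate inhibition of at least 30%, or all replicates individually reaching that 30% level; inactive means mean below 30% and not every replicate reaching it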;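 further: 0% = neutral control wells and 100% = L-leucinethiol positive control wells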
Numbers without * were called inactive; ? = inconclusive; . = not tested or not shown; ! = repeats disagree.

SMILES | rRNA inh HTS | SIRT5 block | S100A4 inh HTS | F508del corr | ERAP1 inh
O=C(NCCc1c[nH]c2ccccc12)c1ccc(F)cc1F | 1.6 | -2.0 | -7.8 | 1.1 | 1.8
C[C@H]1CN([C@@H](C)CO)C(=O)c2cc(-c3ccccc3F)cnc2O[C@@H]1CN(C)C(=O)c1cnccn1 | 3.6 | -0.3 | 7.9 | -1.6 | 1.3
CCc1c(C(=O)NNC(=S)NCC(C)C)csc1C | 5.1 | 4.4 | 8.1 | -0.3 | -3.4
C[C@@H]1CN([C@H](C)CO)C(=O)c2cc(NC(=O)CCC(F)(F)F)ccc2O[C@@H]1CN(C)Cc1ccc(C(F)(F)F)cc1 | -2.5 | 10.4 | 6.1 | -0.6 | 0.6
C[C@@H]1CCCCO[C@@H](CN(C)C)[C@H](C)CN([C@@H](C)CO)C(=O)c2cc(NS(=O)(=O)c3ccccc3)ccc2O1 | 2.9 | 0.1 | -1.7 | -3.1 | -2.7
O=C(Nc1cc(F)ccc1F)N1CC(=O)N2[C@H](CO)[C@@H](c3ccc(C#CC4CCCCC4)cc3)[C@H]2C1 | 1.2 | 9.5 | -2.1 | 2.8 | -0.5
CCOc1cc(NC(=O)Nc2ccc(F)cc2)c(OCC)cc1NC(=O)CC | -38.4* | 0.0 | 0.7 | -2.3 | -1.4
COc1ccc(NC(=O)Nc2cccc3c2O[C@@H](CN(C)Cc2ccc(C(=O)Nc4ccccc4N)cc2)[C@H](C)CN([C@@H](C)CO)C3=O)cc1 | -8.7 | . | -6.5 | 1.3 | 1.6
COCc1cn(CC[C@H]2CC[C@@H](NC(=O)CCN3CCCCC3)[C@@H](CO)O2)nn1 | 2.7 | -0.6 | -0.2 | 2.0 | -7.6
O=C(Nc1cccc(Cl)c1)N[C@@H]1CC[C@H](CCNC(=O)C2CCOCC2)O[C@H]1CO | -1.6 | -2.9 | 10.8 | -3.1 | -1.5
CC(C)c1cn(CC[C@H]2CC[C@H](NS(=O)(=O)c3ccc(F)cc3)[C@@H](CO)O2)nn1 | -3.0 | 20.2* | 1.1 | -0.2 | -1.1
COc1ccc(NC(=O)N2CC(=O)N3[C@@H](CO)[C@@H](c4ccc(C#CCC5CCCC5)cc4)[C@@H]3C2)cc1 | -6.8 | 1.1 | -6.5 | 1.7 | 0.3
COc1ccccc1-c1csc(C(C)(O)c2ccccc2)n1 (stereo not given) | -4.6 | 16.0* | -7.9 | -2.0 | -2.8
CN(C)CC/C=C1/c2cc(F)ccc2Sc2ccc(Cl)cc21 | -50.1* | -2.5 | -0.8 | -3.0 | 3.5
CCCNC(=O)Nc1ccc2c(c1)C(=O)N(C)C[C@H](OC)[C@@H](C)CN(C(=O)C1CCC1)[C@@H](C)CO2 | 2.5 | 0.2 | -0.2 | -0.6 | -0.3
FC(F)Oc1ccc(-c2c[n+]3c(n2-c2ccccc2)CCCCC3)cc1 | 5.0 | 0.3 | -1.0 | 0.3 | .
COc1ccc(-n2c(CCC(=O)O)ccc2-c2ccccc2)cc1 | -25.4* | 8.6 | -4.6 | 1.7 | -3.3
COc1cccc(S(=O)(=O)N(C)C[C@H]2Oc3cc(C4=CCCC4)ccc3S(=O)(=O)N([C@@H](C)CO)C[C@@H]2C)c1 | 1.5 | 21.2* | 2.8 | 4.8 | 1.6
CNC[C@H]1Oc2c(NC(=O)Nc3ccc4c(c3)OCO4)cccc2C(=O)N([C@@H](C)CO)C[C@H]1C | 5.7 | 99.0* | 4.7 | 1.4 | -2.3
O=C(Nc1ccc(F)cc1)N[C@@H]1CC[C@@H](CCn2cc(C3(O)CCCC3)nn2)O[C@H]1CO | -0.6 | -2.0 | 8.5 | 0.8 | -1.0
Cc1ccccc1S(=O)(=O)/N=C(/c1ccccc1)N1CCOCC1 | 16.8 | 16.4* | -0.2 | -0.7 | -4.4
NNC(=O)c1ccc2nc(-c3ccc(Br)cc3)cn2c1 | -28.2* | -3.7 | -5.9 | 3.9 | 9.3
Cc1c(Cc2ccc3c(c2)OCO3)sc(NC(=O)c2ccccc2)c1C(N)=O | -4.3 | 20.2* | -4.8 | -5.3 | 1.3
O=C(c1ccc2c(c1)OCO2)N1CC(=O)N2[C@H](C1)[C@H](c1ccc(C#CCC3CCCC3)cc1)[C@@H]2CO | -1.7 | 23.7* | -1.8 | 7.7 | -0.4
COc1cc(C(=O)Nc2ccc(S(=O)(=O)Nc3cnc4ccccc4n3)cc2)cc(OC)c1OC | -29.3 | -8.3 | -0.2 | -0.6 | 1.4
SMILES | rRNA inh HTS | SIRT5 block | S100A4 inh HTS | F508del corr | ERAP1 inh
Cc1ccccc1OCC(O)CN1CCN(CC(O)COc2ccccc2C)CC1 (stereo not given) | -11.9 | 29.9* | 5.5 | -1.7 | 1.9
Cc1nc2ccc(NC(=O)C3COc4ccccc4O3)cc2s1 (stereo not given) | -14.9 | 4.8 | -3.0 | -0.5 | -0.6
Cc1sc2ncnc(Sc3ccccc3C(=O)Nc3ccc(Br)cc3)c2c1C | . | 0.8 | 13.1 | . | 1.9
CCS(=O)(=O)N1Cc2cc(C(=O)O)nc(-c3cccc(-c4ccc(C#N)cc4)c3)c2[C@H]1CCO | 4.5 | 0.5 | 0.7 | -2.2 | 0.6
CN1c2ccc(-c3ccc(F)cc3)cc2[C@@H]2[C@@H](CCN2C(=O)c2ccncc2)[C@H]1CO | -4.5 | -4.2 | 0.6 | 0.8 | -3.9
O=C(O)CC/C(=N\Nc1ccc(Cl)cc1)c1cccs1 | -28.3* | 0.7 | -2.4 | -0.2 | -0.4
O=C(Nc1ccc(Cl)cc1)N1C[C@H]2[C@@H](c3ccccc31)[C@H](CO)N2C(=O)c1ccccn1 | -19.2* | -0.7 | -13.9 | 0.1 | -1.6
C[C@@H]1CCCCO[C@H](CN(C)C(=O)CCC(F)(F)F)[C@@H](C)CN([C@@H](C)CO)C(=O)c2cc(NS(=O)(=O)c3ccccc3)ccc2O1 | 3.2 | 6.6 | -6.8 | -0.9 | 2.8
Cc1ccc(OCCCC(=O)N(C)CC(=O)Nc2ccccc2Cl)cc1 | -13.4 | -0.3 | 6.4 | -0.7 | 4.8
O=C(COC(=O)c1ccccc1)NCCC1=CCCCC1 | -27.5* | 5.9 | -10.2 | -2.0 | -2.5
CC(NC(=O)CN(C)Cc1ccc(Br)cc1)c1ccccc1 (stereo not given) | -1.0 | -4.2 | -7.0 | 0.7 | 0.1
CCCC#Cc1cnc2c(c1)C(=O)N([C@@H](C)CO)C[C@H](C)[C@@H](CN(C)C(=O)Cc1cccnc1)O2 | 3.3 | -2.0 | 0.5 | 2.8 | 0.2
O=C(CCCOc1ccc(Cl)cc1Cl)Nc1ccc(O)cc1C(=O)O | 3.3 | -0.8 | -4.6 | -1.9 | -1.7
O=S(=O)(O)c1cc(O)c2cc(Nc3ccccc3)ccc2c1 | 1.0 | . | 4.7 | 0.4 | 43.4*
